Legend:
[1] = Volume of distribution at steady state in Sprague-Dawley rat at 3 mg/kg, iv measured upto 24 hrs by HPLC/UV analysis; assay type: ADME, organism-based; details: in vivo, read-out: Vdss
Method in brief: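 Female Sprague Dawley rats, 8 weeks, jugular vein and femoral artery catheters, 96 h recovery. IV 3 mg/kg in ethanol/NMP/PEG400/D5W (10/10/50/30), n=2.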

[2] = Dose normalized Cmax in Sprague-Dawley rat at 50 mg/kg, po measured upto 24 hrs by HPLC/UV analysis; assay type: ADME, organism-based; details: in vivo
Method in brief: (§1)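 Female Sprague Dawley rats, 8 weeks old, catheterized. Oral suspension in 0.5 % carboxymethyl cellulose at 50 mg/kg, n=3. Bioavailability taken against 3 mg/kg iv. Plasma sampled 5 min–24 h. Cmax and AUC(0–∞) dose-normalized.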

[3] = tested on: BaF3; assay: Antiproliferative activity against mouse BaF3 cells expressing ERBB2 V659E mutant assessed as cell growth inhibition measured after 72 hrs by Alamar Blue assay; details: BaF3, 72 h
[4] = tested on: BaF3; assay: Antiproliferative activity against mouse BaF3 cells expressing Trp-MET assessed as cell growth inhibition measured after 72 hrs by Alamar Blue assay; details: BaF3, 72 h
[5] = tested on: BaF3; assay: Antiproliferative activity against mouse BaF3 cells expressing KIT D816V mutant assessed as cell growth inhibition measured after 72 hrs by Alamar Blue assay; details: BaF3, 72 h
[6] = tested on: BaF3; assay: Antiproliferative activity against mouse BaF3 cells expressing Tel-KDR-myc1.3 assessed as cell growth inhibition measured after 72 hrs by Alamar Blue assay; details: BaF3, 72 h
[7] = Dose normalized AUC(0 to infinity) in Sprague-Dawley rat at 50 mg/kg, po measured upto 24 hrs by HPLC/UV analysis; assay type: ADME, organism-based; details: in vivo; method in brief: as §1
[8] = tested on: BaF3; assay: Antiproliferative activity against mouse BaF3 cells expressing PTC3-RET assessed as cell growth inhibition measured after 72 hrs by Alamar Blue assay; details: BaF3, 72 h
[9] = Toxicity in C57BL/6jNpa mouse harbouring mouse B16-BL6 cells assessed as effect on hematocrit levels at 3 mg/kg, po qd administered started on day 7 post implantation measured after 21 days; assay type: organism-based; details: in vivo, 504 h, time 7-21 day
Method in brief: (§2)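 B16/BL6 melanoma cells (50000) injected intradermally into dorsal pinna of both ears of female mice (18–20 g). Randomized on day 7 into groups of 5-6 by primary tumor size, then dosed orally once daily for 14 days in PEG300 or PEG200. Sacrificed day 21; blood analysed directly for platelets, red and white cell counts, hematocrit. Body and spleen weight recorded versus healthy naive mouse.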

[10] = Toxicity in C57BL/6jNpa mouse harbouring mouse B16-BL6 cells assessed as effect on spleen weight at 3 mg/kg, po qd administered started on day 7 post implantation measured after 21 days; assay type: organism-based; details: in vivo, 504 h, time 7-21 day; method in brief: as §2
[11] = Half-life in Sprague-Dawley rat at 3 mg/kg, iv measured upto 24 hrs by HPLC/UV analysis; assay type: ADME, organism-based; details: in vivo
Method in brief: (§3)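 Female Sprague Dawley rats, 8 weeks old, catheterized in the jugular vein and femoral artery, recovered 96 h. IV dose 3 mg/kg in ethanol/NMP/PEG400/5 % glucose (10/10/50/30). n=2. Plasma sampled at 5, 15, 30 min and 1, 2, 4, 6, 8, 24 h.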

[12] = target: Vascular endothelial growth factor receptor 2 (Mus musculus, UniProt P35918); assay: Inhibition of mouse recombinant GST-fused VEGFR2 kinase domain expressed in baculovirus expression system using poly-Glu-Tyr (4:1) as substrate measured after 10 mins in presence of gamma-[33P]-ATP by scintillation counting analysis
Method in brief: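 GST-fused kinase domains were expressed in baculovirus and purified on glutathione-Sepharose. 10 min at ambient temperature, stopped with EDTA. Filter binding and scintillation counting. IC50 by linear regression of percent inhibition.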

[13] = Tmax in Sprague-Dawley rat at 50 mg/kg, po measured upto 24 hrs by HPLC/UV analysis; assay type: ADME, organism-based; details: in vivo; method in brief: as §1
[14] = tested on: HUVEC; assay: Antiproliferative activity against bFGF-stimulated HUVEC cells assessed as cell growth inhibition measured after 24 hrs by BrdUrd incorporation based spectrophotometric analysis; details: Homo sapiens
[15] = tested on: HUVEC; assay: Antiproliferative activity against VEGF-stimulated HUVEC cells assessed as cell growth inhibition measured after 24 hrs by BrdUrd incorporation based spectrophotometric analysis; details: Homo sapiens
[16] = tested on: BaF3; assay: Antiproliferative activity against mouse BaF3 cells expressing Tel-FGFR3 assessed as cell growth inhibition measured after 72 hrs by Alamar Blue assay; details: BaF3, 72 h
[17] = Toxicity in VEGF-induced FVB mouse model at 0.3 to 3 mg/kg, po qd treated for 4 to 6 hrs prior to chamber implantation and continuing for 4 days measured after 24 hrs post last dose; assay type: organism-based; details: in vivo, 120 h, dose 0.3-3 mg/kg, time 5 day
Method in brief: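 Female FVB mice (18–20 g), groups of 6. Porous chambers with VEGF (2 μg/mL) in 0.5 mL 0.8 % agar with heparin (20 U/mL) implanted subcutaneously in flank. Oral dosing once daily in 100 % PEG200 (5 mL/kg), starting 4-6 h before implantation, for 4 days; chambers removed 24 h after last dose. Animals observed for signs of toxicity.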

[18] = tested on: BaF3; assay: Antiproliferative activity against mouse BaF3 cells expressing NPM-ALK assessed as cell growth inhibition measured after 72 hrs by Alamar Blue assay; details: BaF3, 72 h
[19] = Toxicity in C57BL/6jNpa mouse harbouring mouse B16-BL6 cells assessed as drug tolerability at 3 mg/kg, po qd administered started on day 7 post implantation measured after 21 days; assay type: organism-based; details: in vivo, 504 h, time 7-21 day
Method in brief: (§4)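 Female C57BL/6JNpa mice received 50000 B16/BL6 cells intradermally in both ear pinnae. Randomized on day 7 into groups of 5–6, then dosed 3 mg/kg p.o. daily in PEG200/PEG300 for 14 days. Behavior and well-being were observed. On day 21, blood was analysed for platelet, red and white cell counts and hematocrit.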

[20] = tested on: BaF3; assay: Antiproliferative activity against mouse BaF3 cells expressing Bcr-ABL assessed as cell growth inhibition measured after 72 hrs by Alamar Blue assay; details: BaF3, 72 h
[21] = Toxicity in C57BL/6jNpa mouse harbouring mouse B16-BL6 cells assessed as effect on animal behavior at 3 mg/kg, po qd administered started on day 7 post implantation measured after 21 days; assay type: organism-based; details: in vivo, 504 h, time 7-21 day; method in brief: as §4
[22] = Toxicity in C57BL/6jNpa mouse harbouring mouse B16-BL6 cells assessed as effect on blood platelet count at 3 mg/kg, po qd administered started on day 7 post implantation measured after 21 days; assay type: organism-based; details: in vivo, 504 h, time 7-21 day; method in brief: as §4
[23] = Toxicity in C57BL/6jNpa mouse harbouring mouse B16-BL6 cells assessed as effect on white blood cell count at 3 mg/kg, po qd administered started on day 7 post implantation measured after 21 days; assay type: organism-based; details: in vivo, 504 h, time 7-21 day; method in brief: as §2
[24] = Clearance in Sprague-Dawley rat at 3 mg/kg, iv measured upto 24 hrs by HPLC/UV analysis; assay type: ADME, organism-based; details: in vivo; method in brief: as §3
[25] = Toxicity in C57BL/6jNpa mouse harbouring mouse B16-BL6 cells assessed as effect on red blood cell count at 3 mg/kg, po qd administered started on day 7 post implantation measured after 21 days; assay type: organism-based; details: in vivo, 504 h, time 7-21 day; method in brief: as §2
[26] = tested on: BaF3; assay: Antiproliferative activity against mouse BaF3 cells expressing Tel-PDGFRbeta assessed as cell growth inhibition measured after 72 hrs by Alamar Blue assay; details: BaF3, 72 h

Sequence of Vascular endothelial growth factor receptor 2 (P35918 whole entry, the tested form may be a part): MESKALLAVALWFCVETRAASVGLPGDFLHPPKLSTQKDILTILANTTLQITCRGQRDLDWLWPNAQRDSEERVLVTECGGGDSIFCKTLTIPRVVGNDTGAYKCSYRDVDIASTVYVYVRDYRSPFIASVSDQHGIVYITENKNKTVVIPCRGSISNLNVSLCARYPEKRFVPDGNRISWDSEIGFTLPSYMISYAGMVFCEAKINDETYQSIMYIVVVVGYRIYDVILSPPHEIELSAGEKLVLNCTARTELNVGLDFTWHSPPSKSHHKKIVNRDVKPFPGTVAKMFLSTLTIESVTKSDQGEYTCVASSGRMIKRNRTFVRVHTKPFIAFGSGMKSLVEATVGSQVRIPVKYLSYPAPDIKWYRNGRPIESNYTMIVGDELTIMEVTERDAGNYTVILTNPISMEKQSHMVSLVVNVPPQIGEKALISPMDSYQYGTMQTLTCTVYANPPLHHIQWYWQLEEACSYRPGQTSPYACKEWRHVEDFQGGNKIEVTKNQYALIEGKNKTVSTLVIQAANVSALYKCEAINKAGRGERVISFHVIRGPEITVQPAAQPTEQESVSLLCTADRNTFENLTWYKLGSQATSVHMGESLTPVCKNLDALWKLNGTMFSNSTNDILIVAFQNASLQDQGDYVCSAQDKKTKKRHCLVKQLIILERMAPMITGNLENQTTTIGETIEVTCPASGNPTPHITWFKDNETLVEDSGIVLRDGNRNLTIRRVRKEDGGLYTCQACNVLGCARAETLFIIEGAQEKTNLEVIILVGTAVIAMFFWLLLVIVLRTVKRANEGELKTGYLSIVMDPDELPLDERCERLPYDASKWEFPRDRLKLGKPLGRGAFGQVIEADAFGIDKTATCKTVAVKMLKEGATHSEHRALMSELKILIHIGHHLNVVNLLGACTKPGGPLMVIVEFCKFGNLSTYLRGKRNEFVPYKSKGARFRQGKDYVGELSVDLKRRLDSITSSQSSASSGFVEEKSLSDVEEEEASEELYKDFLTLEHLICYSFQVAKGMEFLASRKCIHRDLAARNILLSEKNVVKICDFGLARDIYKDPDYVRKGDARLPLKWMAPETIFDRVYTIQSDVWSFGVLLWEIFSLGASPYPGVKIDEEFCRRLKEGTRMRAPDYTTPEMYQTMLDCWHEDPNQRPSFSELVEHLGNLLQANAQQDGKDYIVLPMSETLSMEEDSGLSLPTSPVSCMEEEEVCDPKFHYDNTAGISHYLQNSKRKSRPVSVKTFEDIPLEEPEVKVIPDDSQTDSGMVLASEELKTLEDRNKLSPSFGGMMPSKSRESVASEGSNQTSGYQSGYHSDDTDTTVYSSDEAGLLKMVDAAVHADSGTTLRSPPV

Nc1nccc(Oc2ccc3c(C(=O)Nc4ccc(F)c(C(F)(F)F)c4)cccc3c2)n1
Vd [1]: 3.5 L/kg | Cmax/dose [2]: 70 nM | IC50 [3]: > 10000 nM | IC50 [4]: > 10000 nM | IC50 [5]: 8510 nM | IC50 [6]: 9 nM | AUC/dose [7]: 1.37 µmol·h/L | IC50 [8]: 226 nM | Activity [9]: Non-Toxic | Activity [10]: Non-Toxic | half-life [11]: 16 h | IC50 [12]: 320 nM | Tmax [13]: 5 h | IC50 [14]: > 10 nM | IC50 [15]: 0.077 nM | IC50 [16]: 8260 nM | Activity [17]: Non-Toxic | IC50 [18]: > 10000 nM | Activity [19]: Non-Toxic | IC50 [20]: > 10000 nM | Activity [21]: Non-Toxic | Activity [22]: Non-Toxic | Activity [23]: Non-Toxic | clearance [24]: 2.83 mL/min/kg | Activity [25]: Non-Toxic | IC50 [26]: 16 nM

Nc1nccc(Oc2ccc3c(C(=O)Nc4cccc(C(F)(F)F)c4)cccc3c2)n1
IC50 [3]: > 10000 nM | IC50 [4]: > 10000 nM | IC50 [5]: > 10000 nM | IC50 [6]: 4 nM | IC50 [8]: 152 nM | Activity [10]: Non-Toxic | IC50 [12]: 165 nM | IC50 [14]: > 3000 nM | IC50 [15]: 0.12 nM | IC50 [16]: 8270 nM | Activity [17]: Non-Toxic | IC50 [18]: > 10000 nM | Activity [19]: Non-Toxic | IC50 [20]: 4750 nM | Activity [21]: Non-Toxic | IC50 [26]: 9 nM

O=C(Nc1cccc(C(F)(F)F)c1)c1cccc2cc(Oc3cc(CO)ncn3)ccc12 [BFH-772]
IC50 [3]: > 10000 nM | IC50 [4]: > 10000 nM | IC50 [5]: > 10000 nM | IC50 [6]: 2 nM | IC50 [8]: 104 nM | Activity [10]: Non-Toxic | IC50 [12]: 1500 nM | IC50 [14]: > 3000 nM | IC50 [15]: < 0.01 nM | IC50 [16]: 6540 nM | Activity [17]: Non-Toxic | IC50 [18]: > 10000 nM | Activity [19]: Non-Toxic | IC50 [20]: 7500 nM | Activity [21]: Non-Toxic | IC50 [26]: 27 nM

Nc1cc(Oc2ccc3c(C(=O)Nc4ccc(F)c(C(F)(F)F)c4)cccc3c2)ncn1
Vd [1]: 1.5 L/kg | Cmax/dose [2]: 80 nM | IC50 [3]: > 10000 nM | IC50 [4]: > 10000 nM | IC50 [5]: 7800 nM | IC50 [6]: 5 nM | AUC/dose [7]: 4.19 µmol·h/L | IC50 [8]: 40 nM | Activity [9]: Non-Toxic | Activity [10]: Non-Toxic | half-life [11]: 18.3 h | IC50 [12]: 125 nM | Tmax [13]: 8 h | IC50 [14]: 206 nM | IC50 [15]: 0.003 nM | IC50 [16]: 2660 nM | Activity [17]: Non-Toxic | IC50 [18]: > 10000 nM | Activity [19]: Non-Toxic | IC50 [20]: > 10000 nM | Activity [21]: Non-Toxic | Activity [22]: Non-Toxic | Activity [23]: Non-Toxic | clearance [24]: 0.833 mL/min/kg | Activity [25]: Non-Toxic | IC50 [26]: 10 nM

Nc1cc(Oc2ccc3c(C(=O)Nc4cccc(C(F)(F)F)c4)cccc3c2)ncn1
Vd [1]: 0.9 L/kg | Cmax/dose [2]: 50 nM | IC50 [3]: > 10000 nM | IC50 [4]: > 10000 nM | IC50 [5]: 8000 nM | IC50 [6]: 2 nM | AUC/dose [7]: 0.67 µmol·h/L | IC50 [8]: 9 nM | Activity [9]: Non-Toxic | Activity [10]: Non-Toxic | half-life [11]: 4.1 h | IC50 [12]: 37 nM | Tmax [13]: 4 h | IC50 [14]: > 3000 nM | IC50 [15]: 1.7 nM | IC50 [16]: 2280 nM | Activity [17]: Non-Toxic | IC50 [18]: > 10000 nM | Activity [19]: Non-Toxic | IC50 [20]: 9500 nM | Activity [21]: Non-Toxic | Activity [22]: Non-Toxic | Activity [23]: Non-Toxic | clearance [24]: 3 mL/min/kg | Activity [25]: Non-Toxic | IC50 [26]: 4 nM

— ChEMBL document CHEMBL5252510, “A Novel Potent Oral Series of VEGFR2 Inhibitors Abrogate Tumor Growth by Inhibiting Angiogenesis” (J Med Chem, 2016)
